A selection: hits, their analogues and other compounds. The true share with any hit is near 1.6%.
SR-BI HDL uptake: inhibitors of SR-BI mediated HDL lipid uptake, primary screen, ldlA[mSR-BI] cells, fluorescence, single point; AID 488896, 2010; ldlA[mSR-BI] CHO cells, DiI-HDL uptake fluorescence, 3 h; 320,000 tested, 0.96% active; Scavenger receptor class B member 1 (Mus musculus), Q61009; inhibition, % at 12.5 µM;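 active means mean replicate inhibition of at least 70% and a set share of replicates each scoring 70 or more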
TLR4 MyD88 comp: inhibitors of TLR4-MyD88 association in cells, primary screen, cell-based, HeLa CL3-4, BLA complementation, FRET ratio | 200,000 tested, 0.18% active | HeLa CL3-4 TLR4/MyD88 BLA complementation | AID 861, 2007 | Toll-like receptor 4 (Homo sapiens) + Myeloid differentiation primary response protein … | inhibition, % at 8.4 µM; in the data active means inhibition above about 25%
SR-BI DiI-HDL act: activators of SR-BI mediated DiI-HDL uptake, primary screen, ldlA[mSR-BI] CHO cells, DiI fluorescence | activation, % at 12.5 µM | 3 h; 100 = double the neutral-control signal | 320,000 tested, 0.096% active | AID 504775, 2011;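 active means mean replicate activation of at least 60% and every replicate at or above 60%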
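Test system: SR-BI-overexpressing, LDLR-lacking CHO cells; Medium: Ham's F12 with 0.5% BSA, HEPES 25 mM, pH 7.4; Schedule: 3 h, 37 °C; Technique: bottom-read fluorescence, 550/595 nm.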
Hep lipid drop: inhibitors of hepatocyte lipid droplet formation, primary screen, imaging, high-throughput imaging, BODIPY stain. inhibition, % at 6.5 µM. AID 1656, 2009. AML12 mouse hepatocytes, oleate lipid droplets. 240,000 tested, 0.4% active;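 active means lipid droplet intensity inhibited by at least 50%, with more than 500 cells counted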
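Technique: fluorescence imaging, 20x objective, two fields per well / Assay system: AML12 hepatocytes (mouse) / Measure: % inhibition of lipid droplet signal / Doses: 6.5 µM single-point dosing / Incubation: overnight exposure / Reagent: 100 µM oleic acid challenge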
TLR9-MyD88 block: inhibitors of TLR9-MyD88 association in cells, primary screen, cell-based, CHO, BLA complementation, fluorescence. Toll-like receptor 9 (Homo sapiens) + Myeloid differentiation primary response protein …. CCF4 FRET ratio. inhibition, % at 4.98 µM. 340,000 tested, 0.21% active;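 active means inhibition above the mean over all tested compounds plus 3 SD, cut at about 21% in these data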
NOD2 RIPK2 PPI: NOD2-RIPK2 binding disruptors in cells, primary screen, fluorescence, CHO cells, BLA complementation | inhibition, % at 4.98 µM | CCF4 ratio | 360,000 tested, 0.38% active | Receptor-interacting serine/threonine-protein kinase 2 (Homo sapiens), O43353; in the data active means inhibition above about 21%
Target sequence (O43353 whole entry, looked up): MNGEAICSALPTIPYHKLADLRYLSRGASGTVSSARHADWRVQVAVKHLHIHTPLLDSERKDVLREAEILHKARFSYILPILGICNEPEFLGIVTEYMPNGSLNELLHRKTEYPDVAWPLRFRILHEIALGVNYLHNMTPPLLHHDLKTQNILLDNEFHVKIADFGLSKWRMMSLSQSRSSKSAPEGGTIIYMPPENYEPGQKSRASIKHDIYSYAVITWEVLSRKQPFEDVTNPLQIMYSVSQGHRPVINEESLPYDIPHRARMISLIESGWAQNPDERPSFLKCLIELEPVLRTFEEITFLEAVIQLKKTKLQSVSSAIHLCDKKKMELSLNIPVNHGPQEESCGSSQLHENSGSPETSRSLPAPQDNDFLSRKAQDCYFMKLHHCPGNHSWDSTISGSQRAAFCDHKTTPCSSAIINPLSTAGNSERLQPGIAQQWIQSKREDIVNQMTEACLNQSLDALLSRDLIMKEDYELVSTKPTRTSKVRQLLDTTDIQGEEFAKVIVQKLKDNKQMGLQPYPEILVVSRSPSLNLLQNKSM
Lipid drop inh: hepatocyte lipid droplet accumulation inhibitors, confirmation, imaging, AML12 mouse hepatocytes, single concentration, high-content. 870 tested, 65% active. shares compounds with Hep lipid drop. BODIPY lipid droplet imaging; droplets induced with 100 µM oleic acid. inhibition, % at 5.2 µM;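 active means inhibition of lipid droplet metric at least 50%, with more than 300 cells in each of four replicates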
AML12 cytotox: AML12 hepatocyte cytotoxicity, counter-screen for hepatic lipid droplet formation project, imaging, DAPI nuclear morphology imaging; shares compounds with Hep lipid drop; z-score at 5 µM; AML12 mouse hepatocytes; hits give high values; cells fed 100 µM oleate overnight; 870 tested, 3% active; in the data active means z-score above about 6.3;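 further: compound exposure lasted overnight at 37 °C before fixation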
AML12 tox conf: AML12 hepatocyte cytotoxicity, confirmation, cytotoxicity control for hepatic lipid droplet formation project, cell-based, single concentration; shares compounds with Hep lipid drop; AML12 mouse hepatocyte viability, ATP luminescence; cells loaded with 100 µM oleic acid; cytotoxicity, % at 50 µM; 530 tested, under 10 active;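 active means cytotoxicity above 50% in each of four replicates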;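 further: compound exposure lasted overnight at 37 °C before the ATP read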
Of the large screens only hits and unclear results are named; the others gave an inactive call (follow-up assays come after a bar, where shown).

CC(=O)c1ccc(Nc2nc(=O)c3cccnc3s2)cc1	Hep lipid drop 77 | Lipid drop inh inactive | AML12 cytotox inactive
CCCOc1ccc(/C=N/Nc2ccccc2[N+](=O)[O-])c(OCCC)c1	SR-BI HDL uptake 104, Hep lipid drop 81 | Lipid drop inh 113 | AML12 cytotox inactive | AML12 tox conf inactive
COC(C/C=C/C(=O)[C@H](C)OCc1ccccc1)OC	none (no result: TLR4 MyD88 comp, Hep lipid drop)
CC(=O)NCCC(=O)Nc1ccc(F)cc1C	none (no result: Hep lipid drop)
COc1cc2c(cc1NC(=S)NC(=O)c1c(OC)cccc1OC)oc1ccccc12	Hep lipid drop 105 | Lipid drop inh 106 | AML12 cytotox inactive | AML12 tox conf inactive
CCNC(=O)CON=C1c2ccccc2-c2ccccc21	none
COc1ccc(C(=O)OC(C)C(=O)NC(C)CCc2ccccc2)cc1[N+](=O)[O-] (stereo unspecified)	Hep lipid drop 68 (no result: TLR4 MyD88 comp) | Lipid drop inh 109 | AML12 cytotox inactive | AML12 tox conf inactive
COc1ccc2c(c1)c(CC(=O)Nc1ccc(C(C)=O)cc1)c(C)n2C(=O)c1ccc(Cl)cc1	Hep lipid drop 73 | Lipid drop inh 77 | AML12 cytotox inactive | AML12 tox conf inactive
O=C(CN1C(=O)c2ccccc2S1(=O)=O)Nc1ccccc1C(=O)NCc1ccco1	none
CC1(C(=O)Nc2ccc3c(c2)OCO3)CCN1C(=O)CCC1CCCC1 (stereo unspecified)	none (no result: SR-BI HDL uptake, TLR4 MyD88 comp, SR-BI DiI-HDL act, Hep lipid drop, TLR9-MyD88 block)
CCN(CC(=O)Nc1ccccc1C(F)(F)F)C(=O)c1cc(-c2cccs2)nn1-c1ccccc1	Hep lipid drop 65 (no result: TLR4 MyD88 comp) | Lipid drop inh 103 | AML12 cytotox inactive | AML12 tox conf inactive
CSc1ncccc1C(=O)NC(C)CCc1ccccc1 (stereo unspecified)	none (no result: TLR4 MyD88 comp)
CCN(CC)c1ccc(/C=C2\CCC(/C=C(\C#N)C(=O)Nc3ccccc3F)=C2N2CCOCC2)cc1	Hep lipid drop 101 | Lipid drop inh 96 | AML12 cytotox inactive | AML12 tox conf inactive
O=C(CCC(=O)c1ccc(F)cc1)Nc1cccc(S(=O)(=O)Nc2cccc(Cl)c2)c1	Hep lipid drop 51 | Lipid drop inh inactive | AML12 cytotox inactive
Cc1nn(-c2ccc([N+](=O)[O-])cc2)c2c1C(c1cccc(Br)c1)N1C(=N2)C(=O)Nc2ccccc21 (stereo unspecified)	Hep lipid drop 118 | Lipid drop inh 82 | AML12 cytotox inactive | AML12 tox conf inactive
CCOC(=O)c1c(C)[nH]c(C)c1S(=O)(=O)N1CCN(c2ccc([N+](=O)[O-])cc2)CC1	Hep lipid drop 93 (no result: TLR4 MyD88 comp) | Lipid drop inh inactive | AML12 cytotox inactive
COc1ccc(N2CCN(C(=O)c3cc(C)on3)CC2)cc1	Hep lipid drop 56 (no result: TLR4 MyD88 comp) | Lipid drop inh inactive | AML12 cytotox inactive
COc1cccc(-c2cc(C(=O)Nc3ccc([N+](=O)[O-])cn3)c3ccccc3n2)c1	Hep lipid drop 57 (no result: SR-BI HDL uptake, SR-BI DiI-HDL act) | Lipid drop inh 75 | AML12 cytotox inactive | AML12 tox conf inactive
NC(=O)c1ccc(NC(=O)C#Cc2ccccc2)cc1	none (no result: TLR4 MyD88 comp)
C=C(C)C1CC=C(C)/C(=N/Nc2ccccc2[N+](=O)[O-])C1 (stereo unspecified)	Hep lipid drop 78 | Lipid drop inh 115 | AML12 cytotox inactive | AML12 tox conf inactive
CC(=O)NCCC(=O)Nc1sc2c(c1-c1nc3ccccc3[nH]1)CCCC2	none (no result: Hep lipid drop)
COc1ccc(C(C(=O)NC(C)(C)C)N(Cc2ccco2)C(=O)CCC(=O)Nc2cc(C)on2)cc1 (stereo unspecified)	Hep lipid drop 52 | Lipid drop inh 69 | AML12 cytotox inactive | AML12 tox conf inactive
CCS(=O)(=O)N1CCN(c2ccc([N+](=O)[O-])c(NCc3cccnc3)c2)CC1	Hep lipid drop 59 | Lipid drop inh inactive | AML12 cytotox inactive
CCCSC(=O)N(CC)CC(=O)Nc1c(CC)cccc1CC	Hep lipid drop 64 | Lipid drop inh 90 | AML12 cytotox inactive | AML12 tox conf inactive
O=C1CN(C(=O)Cn2ncc(Cl)c(Cl)c2=O)c2ccccc2N1	Hep lipid drop 126 | Lipid drop inh inactive | AML12 cytotox inactive
O=[N+]([O-])c1ccc(N/N=C/c2cccc(O)c2O)c(S(=O)(=O)N2CCOCC2)c1	none (no result: SR-BI HDL uptake, SR-BI DiI-HDL act)
Cc1ccc2nc(=O)c(NNc3ccccc3)cnc2c1	Hep lipid drop 52 | Lipid drop inh inactive | AML12 cytotox inactive | AML12 tox conf inactive
O=C(Nc1ccccn1)c1cc(-c2cccc(Cl)c2)nc2ccccc12	none (no result: Hep lipid drop)
C=CCN(CC(=O)Nc1c(C)cccc1CC)C(=O)SCCC	none
Cc1occc1C(=O)N/N=C/c1c[nH]c2ccccc12	none (no result: Hep lipid drop)
COc1ccc(-n2c(=O)c3c4c(sc3n(CC(=O)Nc3cc(C)[nH]n3)c2=O)CCC4)c(OC)c1	Hep lipid drop 51 (no result: SR-BI HDL uptake, SR-BI DiI-HDL act) | Lipid drop inh inactive | AML12 cytotox inactive
CCCC(=O)Nc1sc(Cc2ccccc2)c(C)c1C(N)=O	none
CN(C)CCN(Cc1cc2cc3c(cc2[nH]c1=O)OCO3)C(=S)NCC1CCCO1 (stereo unspecified)	none
COc1ccccc1-n1c(SCC(=O)NCc2ccc3c(c2)OCO3)nc2cc([N+](=O)[O-])ccc21	none
C=C(C)C1CC=C(C)/C(=N/NC(=O)c2ccccc2[N+](=O)[O-])C1 (stereo unspecified)	none
CCNc1nc(N)c(C(=O)c2ccc(Cl)s2)s1	Hep lipid drop 52 | Lipid drop inh inactive | AML12 cytotox inactive
CCCN(CC(=O)Nc1c(C)cccc1CC)C(=O)SCC	none
OCC(O)C1OC(c2ccccc2)OC(CO)C1O (stereo unspecified)	none (no result: TLR4 MyD88 comp, Hep lipid drop)
O=c1[nH]c(CSc2nnc(-c3ccccc3)n2-c2ccccc2)nc2ccccc12	Hep lipid drop 62 | Lipid drop inh inactive | AML12 cytotox inactive

Screening results from PubChem.
